Source: publication PMC10155261 (European journal of medicinal chemistry, 2022)

Key:
[1] = target: T1, hLPA5 (Homo sapiens, UniProt Q9H1C0); assay: LPA5 calcium mobilization assay; assay type: cell-based; settings: for IC50, nM: RH7777-hLPA5 cells, against EC80 (30 nM) of hexadecyl LPA 16:0, mean ± SEM
Outline: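 RH7777-hLPA5 cells were plated on poly-D-lysine at 20,000 cells/well in 0.2% FBS medium for 18–20 h at 37 °C. They were loaded 45 min with Calcium 5 dye in HBSS, 20 mM HEPES and 2.5 mM probenecid, pH 7.4. Eight test-compound concentrations were pre-incubated for 15 min at 37 °C, then hexadecyl LPA 16:0 EC80 (30 nM) was added at 10 s. Fluorescence (485/525 nm) was read every 1 s for 90 s. IC50 came from a three-parameter logistic fit of RFU. Duplicate determinations; two or at least three independent experiments.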

[2] = target: T1, hLPA5; assay: LPA5 TR-FRET Lance Ultra cAMP assay; assay type: cell-based; settings: for fold less potent than 2: cAMP assay

T1 sequence (Q9H1C0 whole entry): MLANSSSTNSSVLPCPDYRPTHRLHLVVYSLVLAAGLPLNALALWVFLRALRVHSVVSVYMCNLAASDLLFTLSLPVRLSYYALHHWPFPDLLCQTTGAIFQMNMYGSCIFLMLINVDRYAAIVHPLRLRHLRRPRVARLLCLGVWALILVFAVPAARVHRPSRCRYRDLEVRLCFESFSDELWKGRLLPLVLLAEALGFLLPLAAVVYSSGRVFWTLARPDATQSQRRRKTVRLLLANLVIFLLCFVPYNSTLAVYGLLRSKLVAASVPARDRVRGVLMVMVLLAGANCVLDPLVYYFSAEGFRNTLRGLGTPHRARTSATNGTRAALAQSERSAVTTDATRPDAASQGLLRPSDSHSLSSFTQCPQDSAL

| SMILES | IC50, nM [1] | also measured |
| --- | --- | --- |
| COc1cc2c(C(=O)N(C)C)cn(-c3cccc(N(C)C)c3)c(=O)c2cc1OC [Compound 10, 2-(3-(Dimethylamino)phenyl)-6,7-dimethoxy-N,N-dimethyl-1-oxo-1,2-dihydroisoquinoline-4-car-boxamide] | inactive | – |
| COc1cc2c(C(=O)N(C)Cc3ccncc3)cn(-c3cccc(N(C)C)c3)c(=O)c2cc1OC [Compound 11, 2-(3-(Dimethylamino)phenyl)-6,7-dimethoxy-N-methyl-1-oxo-N-(pyridin-4-ylmethyl)-1,2-dihydr-oisoquinoline-4-carboxamide] | inactive | – |
| COc1cc2c(C(=O)N3CCC3)cn(-c3cccc(N(C)C)c3)c(=O)c2cc1OC [Compound 13, 4-(Azetidine-1-carbonyl)-2-(3-(dimethylamino)phenyl)-6,7-dimethoxyisoquinolin-1(2H)-one] | inactive | – |
| COc1cc2c(C(=O)N3CCCC3)cn(-c3cccc(N(C)C)c3)c(=O)c2cc1OC [Compound 14, 2-(3-(Dimethylamino)phenyl)-6,7-dimethoxy-4-(pyrrolidine-1-carbonyl)isoquinolin-1(2H)-one] | inactive | – |
| COc1cc2c(C(=O)N3CCC(F)CC3)cn(-c3cccc(N(C)C)c3)c(=O)c2cc1OC [Compound 23, 2-(3-(Dimethylamino)phenyl)-4-(4-fluoropiperidine-1-carbonyl)-6,7-dimethoxyisoquinolin-1(2H-)-one] | – | fold less potent than 2 [2]: 4 – 10 fold |
| COc1cc2c(C(=O)N3CCC(C#N)CC3)cn(-c3cccc(N(C)C)c3)c(=O)c2cc1OC [Compound 24, 1-(2-(3-(Dimethylamino)phenyl)-6,7-dimethoxy-1-oxo-1,2-dihydroisoquinoline-4-carbonyl)piper-idine-4-carbonitrile] | – | IC50 [2]: 2100 ± 300 nM; fold less potent than 2 [2]: 4 – 10 fold |
| CN(C)c1cccc(-n2cc(C(=O)N3CCC(F)CC3)c3ccccc3c2=O)c1 [Compound 34, 2-(3-(Dimethylamino)phenyl)-4-(4-fluoropiperidine-1-carbonyl)isoquinolin-1(2H)-one] | total loss of potency | – |
| COc1cc2c(=O)n(-c3cccc(N(C)C)c3)cc(C(=O)N3CCC(F)CC3)c2cc1OCc1cccc2ccccc12 [Compound 44, 2-(3-(Dimethylamino)phenyl)-4-(4-fluoropiperidine-1-carbonyl)-7-methoxy-6-(naphthalen-1-ylm-ethoxy)isoquinolin-1(2H)-one] | total loss of activity | – |
| COc1cc2c(=O)n(-c3cccc(N(C)C)c3)cc(C(=O)N3CCC(F)CC3)c2cc1OCc1ccccn1 [Compound 45, 2-(3-(Dimethylamino)phenyl)-4-(4-fluoropiperidine-1-carbonyl)-7-methoxy-6-(pyridin-2-ylmeth-oxy)isoquinolin-1(2H)-one] | total loss of activity | – |
| COc1cc2c(C(=O)N3CCCCC3)cn(-c3cccc(C(N)=O)c3)c(=O)c2cc1OC [Compound 50, 3-(6,7-Dimethoxy-1-oxo-4-(piperidine-1-carbonyl)isoquinolin-2(1H)-yl)benzamide] | completely inactive | – |
| COc1cc2c(C(=O)N3CCCCC3)cn(-c3cccc(C(=O)N(C)C)c3)c(=O)c2cc1OC [Compound 51, 3-(6,7-Dimethoxy-1-oxo-4-(piperidine-1-carbonyl)isoquinolin-2(1H)-yl)-N,N-dimethylbenzamide] | completely inactive | – |
| COc1cc2c(C(=O)N3CCCCC3)cn(-c3ccc4occ(C)c4c3)c(=O)c2cc1OC [Compound 56, 6,7-Dimethoxy-2-(3-methylbenzofuran-5-yl)-4-(piperidine-1-carbonyl)isoquinolin-1(2H)-one] | – | potency difference between cAMP and calcium mobilization assays ([2]; cAMP potency / calcium mobilization potency): 3.9 fold |
| COc1cc2c(C(=O)N3CCC(F)CC3)cn(-c3ccc4occ(C)c4c3)c(=O)c2cc1OC [Compound 64, 4-(4-Fluoropiperidine-1-carbonyl)-6,7-dimethoxy-2-(3-methylbenzofuran-5-yl)isoquinolin-1(2H)-one] | – | fold less potent than 3 and 66 ([1]; calcium assay): ~ 4 fold |
